Assay results taken from ChEMBL document CHEMBL2321703, “Identification of novel D-amino acid oxidase inhibitors by in silico screening and their functional characterization in vitro” (J Med Chem, 2013).
Active and inactive are the calls of the source. No cut-off for these calls is given here.

What was measured:
[1] = biological target: T1, D-amino-acid oxidase (Homo sapiens, UniProt P14920); experiment: Inhibition of human recombinant N-terminal His-tagged DAO expressed in Escherichia coli BL21(DE3) using D-serine as substrate by colorimetric assay
[2] = biological target: T1, D-amino-acid oxidase; experiment: Binding affinity to human recombinant N-terminal His-tagged DAO expressed in Escherichia coli BL21(DE3) at 40 uM after 2 to 30 mins by absorption spectra analysis; settings: 200 uM, in the assay text read “at 200 uM” for “at 40 uM”
Procedure, shortened: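 Purified enzyme at 1.7 μg/μL in 10 mM sodium pyrophosphate pH 8.3 with 2 mM EDTA, 5 mM 2-mercaptoethanol, 10% (v/v) glycerol; wavelength scans at 25 °C before and after compound addition (final 40 μM or 200 μM depending on compound), recorded at indicated times; binding inferred from perturbation of the absorption spectrum.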
Target sequence in this assay (P14920 whole entry, looked up): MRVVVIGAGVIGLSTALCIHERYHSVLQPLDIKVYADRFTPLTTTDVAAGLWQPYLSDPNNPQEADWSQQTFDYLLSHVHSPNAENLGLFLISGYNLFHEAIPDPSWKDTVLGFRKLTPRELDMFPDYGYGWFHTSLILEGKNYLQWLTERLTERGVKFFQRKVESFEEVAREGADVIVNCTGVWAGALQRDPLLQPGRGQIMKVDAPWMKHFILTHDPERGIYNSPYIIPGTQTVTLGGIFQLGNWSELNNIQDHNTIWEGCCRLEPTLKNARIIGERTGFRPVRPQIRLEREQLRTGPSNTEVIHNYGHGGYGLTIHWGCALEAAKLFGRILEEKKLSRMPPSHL

[3] = biological target: T2, Serine racemase (Homo sapiens) (UniProt Q9GZT4); experiment: (§1) Inhibition of human recombinant N-terminal His-tagged serine racemase expressed in Escherichia coli BL21(DE3) using L-serine as substrate after 10 mins by fluorescence assay
T2 sequence (whole entry): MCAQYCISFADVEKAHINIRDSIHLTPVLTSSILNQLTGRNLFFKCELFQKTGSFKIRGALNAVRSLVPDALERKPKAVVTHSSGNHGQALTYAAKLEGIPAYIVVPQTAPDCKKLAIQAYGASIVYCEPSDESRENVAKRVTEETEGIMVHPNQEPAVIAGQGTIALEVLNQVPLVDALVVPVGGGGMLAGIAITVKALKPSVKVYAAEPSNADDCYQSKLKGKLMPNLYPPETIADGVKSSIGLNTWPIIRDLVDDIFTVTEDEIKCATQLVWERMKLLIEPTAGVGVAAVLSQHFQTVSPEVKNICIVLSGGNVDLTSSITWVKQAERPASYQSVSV
Procedure, shortened: (§2)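 Purified enzyme (30 μg) in 40 mM Tris-HCl pH 8.0, 60 μM pyridoxal phosphate, 1 mM MgCl2, ATP, 1 mM dithiothreitol, 10 mM L-Ser, with compound; 37 °C, 10 min; methanol stop. D-Ser quantified by OPA/Boc-L-cysteine derivatization and reversed-phase HPLC fluorescence (ex 344, em 443 nm).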

[4] = biological target: T3, Serine racemase (Homo sapiens, UniProt Q9GZT4); experiment: as §1; procedure, shortened: as §2
T3 sequence (Q9GZT4 whole entry): T2 sequence (whole entry)

[5] = biological target: T4, D-aspartate oxidase (Homo sapiens) (UniProt Q99489); experiment: (§3) Inhibition of human recombinant N-terminal His-tagged DDO expressed in Escherichia coli BL21(DE3) using D-aspartate as substrate by colorimetric assay
T4 sequence (whole entry): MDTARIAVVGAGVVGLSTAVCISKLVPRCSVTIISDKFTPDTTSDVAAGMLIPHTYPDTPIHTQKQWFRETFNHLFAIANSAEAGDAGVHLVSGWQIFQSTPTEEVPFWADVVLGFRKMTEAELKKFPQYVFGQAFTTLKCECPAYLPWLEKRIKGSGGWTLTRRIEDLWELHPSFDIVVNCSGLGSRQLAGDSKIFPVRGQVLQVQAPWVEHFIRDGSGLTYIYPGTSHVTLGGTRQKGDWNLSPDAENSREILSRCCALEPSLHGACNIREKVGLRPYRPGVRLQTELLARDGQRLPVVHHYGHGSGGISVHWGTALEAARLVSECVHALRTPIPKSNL
Procedure, shortened: (§4)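 Purified enzyme (0.23–4.2 μg) with 10 mM D-Asp in air-saturated 40 mM sodium pyrophosphate pH 8.3, 23 U catalase, 60 μM FAD; 37 °C, 10 min; trichloroacetic acid stop; 2-oxo acid measured as 2,4-dinitrophenylhydrazone at A445.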

[6] = biological target: T5, D-aspartate oxidase (Homo sapiens, UniProt Q99489); experiment: as §3; procedure, shortened: as §4
T5 sequence (Q99489 whole entry): T4 sequence (whole entry)

[7] = biological target: T1, D-amino-acid oxidase; experiment: Inhibition of human recombinant N-terminal His-tagged DAO expressed in Escherichia coli BL21(DE3) using D-alanine as substrate by colorimetric assay
[8] = biological target: T1, D-amino-acid oxidase; experiment: Inhibition of human recombinant N-terminal His-tagged DAO expressed in Escherichia coli BL21(DE3) using D-alanine as substrate assessed as residual activity at 10000 uM by colorimetric assay relative to control
Procedure, shortened: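 Purified enzyme (0.23–4.2 μg) in air-saturated 40 mM sodium pyrophosphate pH 8.3, 23 U catalase, 60 μM FAD, 10 mM D-amino acid substrate, with compound; 37 °C, 10 min; stopped with trichloroacetic acid. 2-Oxo acid reacted with 2,4-dinitrophenylhydrazine, A445 read against substrate-free blank.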
Target sequence in this assay (P14920 whole entry, looked up): as the sequence (P14920 whole entry, looked up) above

[9] = biological target: T1, D-amino-acid oxidase; experiment: Inhibition of human recombinant DAO expressed in G418-resistant HEK293/NEO cells assessed as effect on D-alanine level at 83 uM incubated for 30 mins prior to D-alanine addition measured after 24 hrs by HPLC analysis relative to vehicle-treated control; type: cell-based
Procedure, shortened: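 HEK293 cells stably carrying HA-tagged human DAO (clone 293.HA-hDAO-24) or empty vector (293/NEO), seeded at 1 × 10^6. Next day, fresh medium and 83 μM compound or vehicle (5% DMSO solution) for 30 min, then 17 mM D-Ala for 24 h. Cells methanol-extracted; D-/L-Ala by OPA/NAC-derivatized HPLC. Three independent assays, Dunnett test vs vehicle.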
Target sequence in this assay (P14920 whole entry, looked up): as the sequence (P14920 whole entry, looked up) above

[10] = system: HEK293; experiment: Effect on L-alanine level in G418-resistant HEK293 cells at 17 uM by HPLC analysis relative to vehicle-treated control; type: functional, cell-based; settings: Homo sapiens
Procedure, shortened: (§5)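 293/NEO (empty-vector, G418-selected) or 293.HA-hDAO-24 (stable N-terminal HA-tagged human DAO) cells, 1 × 10^6 seeded, maintained in DMEM/10% FBS/800 μg/mL G418; next day fresh medium, compound or vehicle (5% DMSO solution) for 30 min, then 17 mM D-Ala for 24 h. Methanol extraction; D-/L-Ala by OPA/NAC derivatization HPLC with fluorescence; mean ± SD of three assays; Dunnett test vs vehicle.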

[11] = system: HEK293/NEO; experiment: Effect on L-alanine level in G418-resistant HEK293/NEO cells at 17 uM by HPLC analysis relative to vehicle-treated control; type: functional, cell-based; settings: Homo sapiens; procedure, shortened: as §5
[12] = system: HEK293; experiment: Effect on L-alanine level in G418-resistant HEK293 cells at 83 uM by HPLC analysis relative to vehicle-treated control; type: functional, cell-based; settings: Homo sapiens; procedure, shortened: as §5
[13] = system: HEK293/NEO; experiment: Effect on L-alanine level in G418-resistant HEK293/NEO cells at 83 uM by HPLC analysis relative to vehicle-treated control; type: functional, cell-based; settings: Homo sapiens; procedure, shortened: as §5
[14] = system: D-amino-acid oxidase (Homo sapiens), P14920 [Y224A]; experiment: (§6) Inhibition of human recombinant N-terminal His-tagged DAO Y224A mutant expressed in Escherichia coli BL21(DE3) using D-alanine as substrate after 10 mins by Lineweaver-Burk plot analysis
Sequence of D-amino-acid oxidase (Homo sapiens), P14920 [Y224A] (P14920 whole entry Y224A): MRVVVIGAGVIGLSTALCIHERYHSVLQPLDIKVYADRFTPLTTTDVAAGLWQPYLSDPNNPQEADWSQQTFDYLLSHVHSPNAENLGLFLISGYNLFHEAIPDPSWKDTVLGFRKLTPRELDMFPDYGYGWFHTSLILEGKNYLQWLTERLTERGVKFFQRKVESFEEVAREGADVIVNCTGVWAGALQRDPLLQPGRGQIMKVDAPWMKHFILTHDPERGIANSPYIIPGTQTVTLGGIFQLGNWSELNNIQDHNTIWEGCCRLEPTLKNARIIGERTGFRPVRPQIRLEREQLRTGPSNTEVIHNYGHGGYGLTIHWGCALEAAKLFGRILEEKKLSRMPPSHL

[15] = system: D-amino-acid oxidase (Homo sapiens), P14920 [Y224F]; experiment: (§7) Inhibition of human recombinant N-terminal His-tagged DAO Y224F mutant expressed in Escherichia coli BL21(DE3) using D-alanine as substrate after 10 mins by Lineweaver-Burk plot analysis
Sequence of D-amino-acid oxidase (Homo sapiens), P14920 [Y224F] (P14920 whole entry Y224F): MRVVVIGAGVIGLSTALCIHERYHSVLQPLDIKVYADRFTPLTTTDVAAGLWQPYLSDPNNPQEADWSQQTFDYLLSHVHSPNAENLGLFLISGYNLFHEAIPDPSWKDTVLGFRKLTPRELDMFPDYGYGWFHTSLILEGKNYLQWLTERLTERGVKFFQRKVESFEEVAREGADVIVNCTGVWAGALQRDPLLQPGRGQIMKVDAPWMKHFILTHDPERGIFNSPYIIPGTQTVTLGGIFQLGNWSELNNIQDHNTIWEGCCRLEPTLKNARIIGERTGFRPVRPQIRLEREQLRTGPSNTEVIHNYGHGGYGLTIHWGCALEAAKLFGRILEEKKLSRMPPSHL

[16] = biological target: T1, D-amino-acid oxidase; experiment: Competitive inhibition of human recombinant N-terminal His-tagged DAO expressed in Escherichia coli BL21(DE3) using D-alanine as substrate by Lineweaver-Burk plot analysis
Procedure, shortened: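 Purified N-terminal His-tagged human DAO from E. coli BL21(DE3)pLysS. Colorimetric 2-oxo acid assay in air-saturated 40 mM sodium pyrophosphate pH 8.3 with catalase, 60 μM FAD and 0.5–40 mM D-Ala, 37 °C for 10 min. Stopped with TCA, derivatized with 2,4-dinitrophenylhydrazine, read at A445. Lineweaver–Burk plots; Ki confirmed by slope replot against inhibitor concentration. Three independent experiments.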
Target sequence in this assay (P14920 whole entry, looked up): as the sequence (P14920 whole entry, looked up) above

[17] = biological target: T1, D-amino-acid oxidase; settings: HEK293, 83 uM
Target sequence in this assay (P14920 whole entry, looked up): as above

[18] = biological target: T1, D-amino-acid oxidase; experiment: Binding affinity to human recombinant N-terminal His-tagged DAO expressed in Escherichia coli BL21(DE3) at 200 uM after 2 to 30 mins by absorption spectra analysis
Target sequence in this assay (P14920 whole entry, looked up): as above

[19] = biological target: D-amino-acid oxidase (Homo sapiens, UniProt P14920, Y224A); experiment: as §6
Sequence of D-amino-acid oxidase (Homo sapiens, UniProt P14920, Y224A) (P14920 whole entry Y224A): as the sequence (P14920 whole entry Y224A) above

[20] = biological target: D-amino-acid oxidase (Homo sapiens, UniProt P14920, Y224F); experiment: as §7
Sequence of D-amino-acid oxidase (Homo sapiens, UniProt P14920, Y224F) (P14920 whole entry Y224F): as the sequence (P14920 whole entry Y224F) above

[21] = biological target: T1, D-amino-acid oxidase; experiment: Inhibition of human recombinant N-terminal His-tagged DAO expressed in Escherichia coli BL21(DE3) using D-alanine as substrate by Lineweaver-Burk plot analysis
Target sequence in this assay (P14920 whole entry): as the sequence (P14920 whole entry, looked up) above

Structure (SMILES) | IC50 [1] [µM] | inhibition [3] | IC50 [4] [µM] | inhibition [5] | IC50 [6] [µM] | IC50 [7] [µM] | inhibition [7] | also measured
NC[C@H](O)c1ccc(O)c(O)c1 [NOREPINEPHRINE] | > 10000 |  |  |  |  |  |  | 
Nc1ccc(-c2nnc(O)o2)cc1 | > 10000 |  |  |  |  |  |  | 
O=C(O)CC(=O)O [MALONIC ACID] | > 10000 | Dose-dependent effect | 24.9 | Dose-dependent effect | 1350 |  |  | Activity [2]: inactive
O=C(O)c1ccsc1 |  | Dose-dependent effect | 8210 | Dose-dependent effect | > 10000 |  | Dose-dependent effect | inhibition [9]: inactive; Activity [10]: inactive; Activity [11]: inactive; Activity [12]: inactive; Activity [13]: inactive; inhibition [14]: Dose-dependent effect; inhibition [15]: Dose-dependent effect; inhibition [16]: Active; inhibition [1]: Dose-dependent effect; inhibition [17]: Active; Activity [18]: Active
O=C(O)C1=CN2CCN=C2C=C1 | > 1000 |  |  |  |  |  |  | 
Oc1nc(-c2ccccc2)no1 | > 5000 |  |  |  |  |  |  | 
O=C(O)[C@@H](O)[C@@H](O)C(=O)O |  | Dose-dependent effect |  | Dose-dependent effect |  |  |  | 
CNCC(=O)c1ccc(O)c(O)c1 [ADRENALONE] | > 1000 |  |  |  |  |  |  | 
O=C(O)C(O)C(O)C(=O)O (stereo not drawn) | > 10000 |  | 2820 |  | 3920 |  |  | 
O=C(O)c1cn2ccccc2n1 | > 2500 |  |  |  |  |  |  | 
O=C(O)c1ccc2cccnc2n1 | > 10000 |  |  |  |  |  |  | 
O=C(O)c1ccc[n+]([O-])c1 [OXINIACIC ACID] | > 2500 |  |  |  |  |  |  | 
Nc1cncc(C(=O)O)c1 | > 2500 |  |  |  |  |  |  | 

The next lines start with results.

IC50 [1] [µM] | inhibition [3] | IC50 [4] [µM] | inhibition [5] | IC50 [6] [µM] | IC50 [7] [µM] | inhibition [7] | Structure (SMILES) | also measured
666 | Dose-dependent effect | 5720 | Dose-dependent effect | > 10000 | 1100 | Dose-dependent effect | CCc1cc(C(=O)O)sc1C | 
6270 | Dose-dependent effect | 8390 | Dose-dependent effect | > 10000 | > 10000 | Dose-dependent effect | O=C(O)/C=C/c1cccc(O)c1 | Activity [8]: 51.5%; inhibition [1]: Dose-dependent effect
> 100 |  |  |  |  |  |  | O=C(O)c1cc2c([nH]1)CCCC2 | 
199 | Dose-dependent effect | > 5000 | Dose-dependent effect | > 5000 | 298 | Dose-dependent effect | Cc1ccccc1-c1nnc(O)o1 | inhibition [1]: Dose-dependent effect
357 |  | > 10000 |  | > 10000 | 598 |  | C/C=C/C(=O)O [CROTONIC ACID] | inhibition [1]: Dose-dependent effect
0.44 | Dose-dependent effect | > 10000 | Dose-dependent effect | 7580 | 0.943 | Dose-dependent effect | O=c1oc2ccccc2cc1O [3-HYDROXYCOUMARIN] | inhibition [9]: inactive; Activity [10]: inactive; Activity [11]: inactive; Activity [12]: inactive; Activity [13]: inactive; inhibition [14]: Dose-dependent effect; Ki [19]: 3.69 µM; inhibition [15]: Dose-dependent effect; Ki [20]: 0.265 µM; inhibition [16]: Active; inhibition [1]: Dose-dependent effect; inhibition [17]: Active; Ki [21]: 0.156 µM; Activity [18]: Active
253 | Dose-dependent effect | > 10000 | Dose-dependent effect | > 10000 | 365 | Dose-dependent effect | O=c1[nH]nc(-c2ccccc2)o1 | 
28.5 | Dose-dependent effect | 5280 | Dose-dependent effect | > 10000 | 59.8 | Dose-dependent effect | O=C(O)c1cc2c(s1)CCC2 | inhibition [9]: inactive; Activity [10]: inactive; Activity [12]: inactive; Activity [13]: inactive; inhibition [14]: Dose-dependent effect; Ki [19]: 4.59 µM; inhibition [15]: Dose-dependent effect; Ki [20]: 14.4 µM; inhibition [16]: Active; Activity [2]: Active; inhibition [1]: Dose-dependent effect; Ki [21]: 9.92 µM
900 | Dose-dependent effect | 5010 | Dose-dependent effect | > 10000 | 1450 | Dose-dependent effect | O=C(O)c1cc2c(s1)CCCC2 | 
> 500 |  |  |  |  |  |  | Oc1cc(-c2ccccc2)no1 | 
1830 | Dose-dependent effect | 5160 | Dose-dependent effect | > 10000 | 3720 | Dose-dependent effect | CCCc1cc(C(=O)O)sc1C | 
